Experiments:
MCF-7 (breast cancer) = assay: In vitro cell viability assay; type: cell-based; details: Homo sapiens, MCF7, 48 h, read-out: IC50 MCF-7
[1] = tested on: hematological cell lines (HL60, K562 and HEL); assay: Antiproliferative activity, hematological cell lines together; type: cell-based; details: read-out: IC50 range toward hematological cell lines
HCT116 (colon cancer) = assay: In vitro cell viability assay; type: cell-based; details: Homo sapiens, HCT-116, 48 h, read-out: IC50 HCT116
[2] = Pharmacokinetic study in SD rats; type: in vivo; details: male, Sprague-Dawley, rat, plasma, 20 mg/kg
HDAC4 = HDAC4 (Homo sapiens, UniProt P56524); assay: HDACs activity assay, HDAC4; type: biochemical
Sequence of HDAC4 (P56524 whole entry, canonical isoform): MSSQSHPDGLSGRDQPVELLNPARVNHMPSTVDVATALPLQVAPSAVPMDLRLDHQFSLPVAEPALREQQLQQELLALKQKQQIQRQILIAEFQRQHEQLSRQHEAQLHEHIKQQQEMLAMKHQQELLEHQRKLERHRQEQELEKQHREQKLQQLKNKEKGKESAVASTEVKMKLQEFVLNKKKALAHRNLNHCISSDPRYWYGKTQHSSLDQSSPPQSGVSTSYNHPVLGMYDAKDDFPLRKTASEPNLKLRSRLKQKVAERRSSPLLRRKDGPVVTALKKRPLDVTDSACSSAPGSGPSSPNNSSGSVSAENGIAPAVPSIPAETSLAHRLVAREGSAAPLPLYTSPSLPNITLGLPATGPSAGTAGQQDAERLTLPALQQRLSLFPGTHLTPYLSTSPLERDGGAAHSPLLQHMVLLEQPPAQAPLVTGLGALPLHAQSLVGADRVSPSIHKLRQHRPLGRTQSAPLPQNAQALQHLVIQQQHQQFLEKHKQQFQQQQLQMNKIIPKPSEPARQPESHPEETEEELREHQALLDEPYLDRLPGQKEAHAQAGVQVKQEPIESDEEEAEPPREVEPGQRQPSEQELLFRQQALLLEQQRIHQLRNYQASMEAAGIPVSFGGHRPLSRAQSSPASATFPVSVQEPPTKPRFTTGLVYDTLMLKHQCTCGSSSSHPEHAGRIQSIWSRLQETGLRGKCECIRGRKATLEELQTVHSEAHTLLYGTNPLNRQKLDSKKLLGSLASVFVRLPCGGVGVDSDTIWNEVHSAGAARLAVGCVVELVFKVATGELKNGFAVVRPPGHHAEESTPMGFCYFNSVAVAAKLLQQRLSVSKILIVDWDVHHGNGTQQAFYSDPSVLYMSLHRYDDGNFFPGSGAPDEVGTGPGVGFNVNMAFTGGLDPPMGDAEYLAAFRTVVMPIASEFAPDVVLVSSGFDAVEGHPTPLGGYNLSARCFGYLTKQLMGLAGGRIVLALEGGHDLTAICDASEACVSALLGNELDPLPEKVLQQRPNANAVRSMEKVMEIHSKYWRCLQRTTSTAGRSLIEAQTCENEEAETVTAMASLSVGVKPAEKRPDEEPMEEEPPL
Summary of the method: (§1)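 Enzyme reactions run 30 min at 37 °C in 25 mmol/L Tris pH 8.0, 137 mmol/L NaCl, 2.7 mmol/L KCl, 1 mmol/L MgCl2, 0.1 mg/mL BSA with the HDAC isoform and its substrate. Test compound diluted in 10% DMSO, final DMSO 1%. Fluorescent product read at excitation 350–360, emission 450–460. IC50 from normalized nonlinear dose-response fit. At least three independent runs; mean ± SD (n = 3).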

HDAC3 = HDAC3 (Homo sapiens, UniProt O15379); assay: HDACs activity assay, HDAC3; type: biochemical
Summary of the method: as §1

[3] = tested on: Acetyl-H3 and Acetyl-H4 in HCT116 cells; assay: Western blot for acetylated histones H3 and H4; type: cell-based, human; details: 0.5 and 5 μmol/L, 24 h
Summary of the method: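 HCT116 cells (35 × 10^4/well) were exposed 24 h to test compound or DMSO vehicle, washed with cold PBS and lysed 30 min on ice in RIPA with protease/phosphatase inhibitors. BCA-quantified protein (30 μg) was run on SDS-PAGE and transferred to PVDF. Membranes were blocked 2 h in 5% BSA, probed overnight at 4 °C with anti-histone H3 and H4 antibodies, then secondary 1.5 h. Infrared imaging.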

TOP2α = TOP2α (Homo sapiens, UniProt P11388); assay: TOP2-mediated pBR322 DNA relaxation assay; type: biochemical
Sequence of TOP2α (P11388 whole entry): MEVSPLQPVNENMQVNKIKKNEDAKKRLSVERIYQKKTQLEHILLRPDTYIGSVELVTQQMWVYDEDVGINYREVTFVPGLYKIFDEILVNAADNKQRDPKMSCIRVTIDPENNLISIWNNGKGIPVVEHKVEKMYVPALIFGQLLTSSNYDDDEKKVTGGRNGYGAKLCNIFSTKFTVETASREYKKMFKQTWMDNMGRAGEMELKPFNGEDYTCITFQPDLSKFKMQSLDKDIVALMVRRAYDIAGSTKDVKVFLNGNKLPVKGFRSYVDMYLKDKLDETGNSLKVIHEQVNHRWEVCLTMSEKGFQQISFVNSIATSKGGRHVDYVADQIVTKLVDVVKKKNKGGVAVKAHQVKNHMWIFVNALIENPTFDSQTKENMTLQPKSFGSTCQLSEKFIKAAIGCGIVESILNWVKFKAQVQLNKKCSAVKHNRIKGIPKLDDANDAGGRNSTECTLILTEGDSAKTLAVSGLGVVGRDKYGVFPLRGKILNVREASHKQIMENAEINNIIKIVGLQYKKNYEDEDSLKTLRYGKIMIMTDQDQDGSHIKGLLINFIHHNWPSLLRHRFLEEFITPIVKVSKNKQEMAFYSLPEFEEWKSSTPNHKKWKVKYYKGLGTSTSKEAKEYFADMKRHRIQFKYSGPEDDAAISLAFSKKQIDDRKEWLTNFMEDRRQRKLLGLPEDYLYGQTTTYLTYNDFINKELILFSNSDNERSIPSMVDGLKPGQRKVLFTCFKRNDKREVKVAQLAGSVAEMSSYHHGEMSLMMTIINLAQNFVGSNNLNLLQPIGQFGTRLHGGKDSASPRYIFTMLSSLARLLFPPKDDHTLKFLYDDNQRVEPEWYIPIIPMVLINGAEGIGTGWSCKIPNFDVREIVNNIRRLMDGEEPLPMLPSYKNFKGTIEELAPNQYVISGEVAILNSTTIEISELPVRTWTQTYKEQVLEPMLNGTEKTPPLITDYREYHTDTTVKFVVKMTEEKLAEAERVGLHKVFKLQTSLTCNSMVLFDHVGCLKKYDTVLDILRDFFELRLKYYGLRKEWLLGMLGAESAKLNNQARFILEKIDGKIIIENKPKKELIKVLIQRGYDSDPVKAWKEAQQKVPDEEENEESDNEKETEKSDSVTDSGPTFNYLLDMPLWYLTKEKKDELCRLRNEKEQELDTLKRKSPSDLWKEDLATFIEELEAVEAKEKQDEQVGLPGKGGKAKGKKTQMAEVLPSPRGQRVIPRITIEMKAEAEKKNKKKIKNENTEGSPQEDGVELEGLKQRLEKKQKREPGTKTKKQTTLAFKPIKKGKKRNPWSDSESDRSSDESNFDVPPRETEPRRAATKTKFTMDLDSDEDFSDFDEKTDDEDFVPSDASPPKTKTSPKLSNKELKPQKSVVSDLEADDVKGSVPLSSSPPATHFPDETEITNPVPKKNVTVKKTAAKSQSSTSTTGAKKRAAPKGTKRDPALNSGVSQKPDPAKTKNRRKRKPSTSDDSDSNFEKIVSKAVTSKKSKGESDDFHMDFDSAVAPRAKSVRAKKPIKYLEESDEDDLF

[4] = molecular target: human recombinant HDAC1 enzyme (Homo sapiens, UniProt Q13547); assay: HDACs activity assay, HDAC1; type: biochemical; details: read-out: IC50 HDAC1; Table 3, Table S1 and text
Sequence of human recombinant HDAC1 enzyme (Q13547 whole entry): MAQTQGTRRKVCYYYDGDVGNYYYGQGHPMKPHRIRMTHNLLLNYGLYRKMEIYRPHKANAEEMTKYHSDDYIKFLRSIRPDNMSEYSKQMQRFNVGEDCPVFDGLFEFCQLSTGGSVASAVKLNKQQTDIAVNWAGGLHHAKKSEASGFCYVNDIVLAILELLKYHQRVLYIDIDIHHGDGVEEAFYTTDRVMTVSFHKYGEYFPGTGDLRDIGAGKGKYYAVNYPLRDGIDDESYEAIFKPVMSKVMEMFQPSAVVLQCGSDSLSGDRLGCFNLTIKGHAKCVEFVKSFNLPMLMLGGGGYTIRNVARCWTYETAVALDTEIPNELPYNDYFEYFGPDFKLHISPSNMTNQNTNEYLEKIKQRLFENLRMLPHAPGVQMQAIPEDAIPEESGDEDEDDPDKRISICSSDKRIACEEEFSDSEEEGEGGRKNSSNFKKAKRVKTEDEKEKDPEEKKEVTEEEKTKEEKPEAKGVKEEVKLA

HCT116 xenograft = assay: In vivo tumor growth inhibition assay against HCT116 xenograft; details: bid
HDAC10 = HDAC10 (Homo sapiens, UniProt Q969S8); assay: HDACs activity assay, HDAC10; type: biochemical
Sequence of HDAC10 (Q969S8 whole entry): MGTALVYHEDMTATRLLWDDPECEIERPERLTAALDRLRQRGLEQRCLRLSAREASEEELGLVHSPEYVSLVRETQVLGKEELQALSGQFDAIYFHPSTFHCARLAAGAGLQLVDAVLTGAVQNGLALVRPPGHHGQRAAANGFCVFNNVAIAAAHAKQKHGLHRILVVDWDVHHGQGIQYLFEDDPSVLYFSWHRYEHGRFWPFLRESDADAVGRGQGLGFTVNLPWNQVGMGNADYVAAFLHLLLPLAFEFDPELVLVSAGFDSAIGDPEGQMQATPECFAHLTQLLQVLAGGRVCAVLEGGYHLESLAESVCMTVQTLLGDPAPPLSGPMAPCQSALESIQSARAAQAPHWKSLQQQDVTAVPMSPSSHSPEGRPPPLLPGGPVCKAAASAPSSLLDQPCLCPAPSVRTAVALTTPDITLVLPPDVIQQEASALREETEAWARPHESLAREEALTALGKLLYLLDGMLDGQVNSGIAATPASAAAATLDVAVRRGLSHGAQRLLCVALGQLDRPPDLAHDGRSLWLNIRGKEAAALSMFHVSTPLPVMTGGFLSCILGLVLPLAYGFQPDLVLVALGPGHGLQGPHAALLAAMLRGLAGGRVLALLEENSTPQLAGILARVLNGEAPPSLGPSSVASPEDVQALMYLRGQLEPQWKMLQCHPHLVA
Summary of the method: as §1

HDAC6 = HDAC6 (Homo sapiens, UniProt Q9UBN7); assay: HDACs activity assay, HDAC6; type: biochemical
Sequence of HDAC6 (Q9UBN7 whole entry): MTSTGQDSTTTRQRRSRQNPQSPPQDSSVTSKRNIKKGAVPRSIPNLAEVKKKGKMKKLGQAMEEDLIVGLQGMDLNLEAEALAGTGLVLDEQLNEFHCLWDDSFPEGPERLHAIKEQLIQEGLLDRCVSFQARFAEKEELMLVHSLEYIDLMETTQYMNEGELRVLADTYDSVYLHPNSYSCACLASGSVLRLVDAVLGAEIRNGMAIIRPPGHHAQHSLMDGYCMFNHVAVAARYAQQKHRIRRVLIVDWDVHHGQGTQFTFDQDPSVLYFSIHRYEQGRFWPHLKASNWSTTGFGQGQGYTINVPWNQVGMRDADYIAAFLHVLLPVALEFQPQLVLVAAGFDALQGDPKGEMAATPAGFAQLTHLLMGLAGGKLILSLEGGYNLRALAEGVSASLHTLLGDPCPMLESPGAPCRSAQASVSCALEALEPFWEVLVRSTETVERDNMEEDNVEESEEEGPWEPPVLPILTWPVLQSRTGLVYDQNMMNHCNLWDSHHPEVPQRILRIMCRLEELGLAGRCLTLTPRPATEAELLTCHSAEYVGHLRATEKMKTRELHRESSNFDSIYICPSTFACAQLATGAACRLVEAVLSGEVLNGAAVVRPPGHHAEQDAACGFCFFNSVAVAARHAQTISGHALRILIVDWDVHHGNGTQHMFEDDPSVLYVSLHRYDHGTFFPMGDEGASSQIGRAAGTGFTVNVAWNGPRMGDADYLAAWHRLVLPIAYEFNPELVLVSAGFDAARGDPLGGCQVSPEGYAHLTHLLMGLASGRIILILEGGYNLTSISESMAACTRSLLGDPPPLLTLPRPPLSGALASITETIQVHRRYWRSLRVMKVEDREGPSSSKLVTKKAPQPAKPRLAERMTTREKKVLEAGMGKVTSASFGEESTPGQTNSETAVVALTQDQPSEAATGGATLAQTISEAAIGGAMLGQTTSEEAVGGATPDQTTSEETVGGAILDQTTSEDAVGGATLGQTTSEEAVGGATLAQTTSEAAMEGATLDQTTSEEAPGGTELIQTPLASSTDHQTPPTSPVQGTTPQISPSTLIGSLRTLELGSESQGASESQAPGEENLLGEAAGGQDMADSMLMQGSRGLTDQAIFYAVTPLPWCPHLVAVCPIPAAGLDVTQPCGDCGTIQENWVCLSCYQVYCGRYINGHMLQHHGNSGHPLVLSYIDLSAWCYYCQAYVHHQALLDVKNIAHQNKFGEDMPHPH
Summary of the method: as §1

HCT116 cells [5] = assay: Flow cytometry analysis of cell cycle; type: cell-based, human; details: 48 h
HDAC8 = HDAC8 (Homo sapiens, UniProt Q9BY41); assay: HDACs activity assay, HDAC8; type: biochemical
Summary of the method: as §1

HDAC11 = HDAC11 (Homo sapiens, UniProt Q96DB2); assay: HDACs activity assay, HDAC11; type: biochemical
Summary of the method: as §1

HDAC2 = HDAC2 (Homo sapiens, UniProt Q92769); assay: HDACs activity assay, HDAC2; type: biochemical
Summary of the method: as §1

γH2AX in HCT116 cells = assay: Western blot for γH2AX; type: cell-based, human; details: 0.5 and 5 μmol/L, 24 h
Summary of the method: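 HCT116 seeded at 35 × 10^4 cells/well, treated 24 h with test compound or vehicle. Cells washed in cold PBS, lysed 30 min on ice in RIPA with protease and phosphatase inhibitors, protein quantified by BCA. 30 μg resolved by SDS-PAGE, transferred to PVDF, blocked 2 h in 5% BSA, primary antibody overnight at 4 °C, secondary 1.5 h, infrared imaging.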

[6] = In vitro metabolic stability in mice liver microsomes; type: in vitro ADME
HUVEC = assay: Cytotoxicity against human normal cell line HUVEC; type: cell-based; details: read-out: IC50 HUVEC
A549 (lung cancer) = assay: In vitro cell viability assay; type: cell-based; details: Homo sapiens, A549, 48 h, read-out: IC50 A549
HCT116 cells [7] = assay: Flow cytometry assay of cell apoptosis; type: cell-based, human; details: 48 h
[8] = female, ICR, mouse, liver microsomes, pH 7.4

IC50 (MCF-7 (breast cancer)): 18 ± 2 µM
IC50 [1]: 0.56 to 1.9 µM
IC50 (HCT116 (colon cancer)): 1.6 ± 0.15 µM
AUC(0-t) ([2]; ip): 86900 ng·h/mL
half-life ([2]; ip): > 24 h
AUC(0-t) ([2]; po): 485 ng·h/mL
half-life ([2]; po): 4.03 h
IC50 (HDAC4): > 100 µM
IC50 (HDAC3): 27 ± 4.8 µM
TOP2 inhibitory activity (relaxation assay) (TOP2α; 50 μmol/L): remarkable TOP2 inhibitory activities
TOP2 inhibitory activity (relaxation assay) (TOP2α; 100 μmol/L): remarkable TOP2 inhibitory activities
IC50 [4]: 0.16 ± 0.015 µM
IC50 (HDAC10): 5.5 ± 1.5 µM
IC50 (HDAC6): > 100 µM
IC50 (HDAC8): > 100 µM
IC50 (HDAC11): > 100 µM
IC50 (HDAC2): 10 ± 1.4 µM
half-life at 1 μmol/L [6, 8]: 0.583 h
microsomal CLint at 1 μmol/L [6, 8]: 39.1 µL/min/mg
Microsomal t1/2 relative to compound 25a ([6]; mice liver microsomes): ~3 fold
IC50 (A549 (lung cancer)): 7.8 ± 0.65 µM
SMILES: CN1c2ccccc2C(=O)N2[C@H](C(=O)Nc3ccc(C(=O)Nc4ccccc4N)cc3)Cc3c([nH]c4ccccc34)[C@@H]12 [Compound 30a, (7S,13bS)-N-(4-((2-Aminophenyl)carbamoyl)phenyl)-14-methyl-5-oxo-5,7,8,13,13b,14-hexahydroindolo[2′,3′:3,4]pyrido[2,1-b]quinazoline-7-carboxamide]
Acetylation of histone 3 and 4 (Acetyl-H3 and Acetyl-H4) [3]: hyperacetylation effect of histone 3 and 4 (Acetyl-H3 and Acetyl-H4) in a dose-dependent manner
Tumor growth inhibition (TGI) (HCT116 xenograft; 20 mg/kg, i.p., 14 consecutive days): 63.6%
Tumor growth inhibition (TGI) (HCT116 xenograft; 100 mg/kg, p.o., 21 days): 65.42%
Tumor growth inhibition (TGI) (HCT116 xenograft; 150 mg/kg, p.o., 21 days (dose of the combination not given)): 75.2%
Body weight during the test (HCT116 xenograft; p.o., 100 or 150 mg/kg, 21 days): no significant difference
Ratio of cells at the G2/M phase (HCT116 cells [5]; HCT116, 0.5 μmol/L): 32.9%
Ratio of cells at the G2/M phase (HCT116 cells [5]; HCT116, 1 μmol/L): 36.4%
Ratio of cells at the G2/M phase (HCT116 cells [5]; HCT116, 2 μmol/L): 38.8%
Expression of γH2AX (γH2AX in HCT116 cells): increased the expression of γH2AX
IC50 (HUVEC): 48 µM
Percentage of apoptotic cells (HCT116 cells [7]; HCT116, 0.5 μmol/L): 27.6%
Percentage of apoptotic cells (HCT116 cells [7]; HCT116, 1 μmol/L): 37.1%
Percentage of apoptotic cells (HCT116 cells [7]; HCT116, 5 μmol/L): 88.8%
